# Measurements from ChEMBL document CHEMBL1125056, “Heterosubstituted anthracene-9,10-dione analogues. The synthesis and antitumor evaluation of 5,8-bis[(aminoalkyl)amino]naphtho[2,3-b] thiophene-4,9-diones” (1990).
# Tests used:
# [1] = tested on: L1210; experiment: Compound was tested for the concentration required to inhibit L1210 murine leukemia cell growth by 50% of control; format: functional; conditions: Mus musculus, read-out: ID50 (the source's name)
# Outline: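 L1210 cells grown in suspension in McCoy's 5A with 10% horse serum, glutamine, penicillin and streptomycin at 37 °C in 10% CO2. Drug was added from DMSO to 5 × 10^4 cells/mL at final 0.01, 0.1 and 10 μg/mL. After 72 h continuous exposure, cells were counted on a Coulter counter.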
# [2] = tested on: L1210; experiment: T/C in % was determined against L1210 murine leukemia cells at a dose of 4 x3 mg/kg 60 - day survivors =3/6; format: functional, Mus musculus
# [3] = tested on: L1210; experiment: T/C in % was determined against L1210 murine leukemia cells at a dose of 8 x3 mg/kg; 60 - day survivors =1/6; format: functional, Mus musculus
# [4] = tested on: L1210; experiment: T/C in % was determined against L1210 murine leukemia cells at a dose of 12.5 x2 mg/kg; 60 - day survivors =1/6; format: functional, Mus musculus
# [5] = tested on: L1210; experiment: T/C in % was determined against L1210 murine leukemia cells at a dose of 25 x3 mg/kg; 60 - day survivors =1/6; format: functional, Mus musculus
# [6] = tested on: L1210; experiment: T/C in % was determined against L1210 murine leukemia cells at a dose of 12.5 x3 mg/kg; format: functional, Mus musculus
# [7] = tested on: L1210; experiment: T/C in % was determined against L1210 murine leukemia cells at a dose of 50 x3 mg/kg
# [8] = tested on: L1210; experiment: T/C in % was determined against L1210 murine leukemia cells at a dose of 6.25 x3 mg/kg; 60 - day survivors =1/6; format: functional, Mus musculus
# [9] = tested on: L1210; experiment: T/C in % was determined against L1210 murine leukemia cells at a dose of 25x3 mg/kg; 60 - day survivors =3/6; format: functional, Mus musculus
# [10] = tested on: L1210; experiment: T/C in % was determined against L1210 murine leukemia cells at a dose of 12.5x2 mg/kg; 60 - day survivors =0/6; format: functional, Mus musculus
# [11] = tested on: P388 leukemia (mouse); experiment: T/C in % was determined against P388 murine leukemia cells at a dose of 50 x2 mg/kg; 60 - day survivors =0/6
# [12] = tested on: P388 leukemia (mouse); experiment: T/C in % was determined against P388 murine leukemia cells at a dose of 25 x2 mg/kg; 60 - day survivors =0/6
# [13] = tested on: L1210; experiment: T/C in % was determined against L1210 murine leukemia cells at a dose of 50 x3 mg/kg; 60 - day survivors =0/6; format: functional, Mus musculus
# [14] = tested on: L1210; experiment: T/C in % was determined against L1210 murine leukemia cells at a dose of 25 x3 mg/kg; 60 - day survivors =0/6; format: functional, Mus musculus
# [15] = tested on: P388 leukemia (mouse); experiment: T/C in % was determined against P388 murine leukemia cells at a dose of 100 x1 mg/kg; Toxic
structure (smiles),measurement,setting,value
NCCNc1ccc(NCCN)c2c1C(=O)c1ccsc1C2=O,IC50,[1],0.026 µg/mL
same,T/C,[2],325%
same,T/C,[3],400%
same,T/C,[4],386%
O=C1c2ccccc2C(=O)c2c(NCCNCCO)ccc(NCCNCCO)c21 [AMETANTRONE],T/C,[5],203%
same,T/C,[6],177%
same,T/C,[7],146%
O=C1c2ccsc2C(=O)c2c(NCCBr)ccc(NCCBr)c21,IC50,[1],5.2 µg/mL
O=C1c2ccsc2C(=O)c2c(NCCNCCO)ccc(NCCNCCO)c21,IC50,[1],0.064 µg/mL
same,T/C,[8],403%
same,T/C,[9],333%
O=C1c2ccsc2C(=O)c2c(NCCO)ccc(NCCO)c21,IC50,[1],> 10 µg/mL
O=C1c2ccsc2C(=O)c2c(NCCN3CC3)ccc(NCCN3CC3)c21,IC50,[1],0.0035 µg/mL
same,T/C,[10],104%
same,T/C,[11],114%
same,T/C,[12],112%
CN(C)CCNc1ccc(NCCN(C)C)c2c1C(=O)c1ccsc1C2=O,IC50,[1],0.038 µg/mL
same,T/C,[13],109%
same,T/C,[14],107%
same,T/C,[15],Toxic
same,T/C,[11],128%
same,T/C,[12],108%
